Assay results taken from ChEMBL document CHEMBL3808283, “Biological Characterization and in Vivo Assessment of the Activity of a New Synthetic Macrocyclic Antifungal Compound” (J Med Chem, 2016).
In brackets after ≈: the same amount, converted by molar mass. Activity calls are given as the source filed them. The calls are words filed in the database; no cut-off is given here.

Tests used:
[1] = test system: Candida albicans; assay: Antifungal activity against Candida albicans ATCC 60193 up to 96 hrs by broth dilution assay; type: functional; details: ATCC 60193, 96 h
[2] = Drug transport in Candida albicans ATCC 60193 assessed as ABC transpoter-mediated drug accumulation at 5 to 80 uM after 24 hrs by confocal microscopic analysis; type: ADME
[3] = Drug transport in Cryptococcus neoformans assessed as ABC transpoter-mediated drug accumulation at 5 to 80 uM after 24 hrs by confocal microscopic analysis; type: ADME
[4] = test system: Candida albicans; assay: Antifungal activity against fluconazole-susceptible Candida albicans ATCC 90028 in immunocompetent Balb/c mouse candidiasis model assessed as reduction in CFU count in spleen at 8 mg/kg/day, ip regime measured on day 7 post infection; type: functional, organism-based
Method in brief: (§1)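 Immunocompetent BALB/c mice, 10 per strain group, received 7 × 10^4 CFU of C. albicans in 200 µL saline via the lateral vein. Fluconazole was given i.p. at 8 mg/kg/day. On day 7, spleen and kidneys were weighed, homogenized, and plated on YPD agar (2 days, 30 °C) for CFU per gram of organ. Analysis used Wilcoxon rank-sum, P<0.05.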

[5] = test system: Candida albicans; assay: Antifungal activity against azole-susceptible Candida albicans isolate DSY294 in immunocompetent Balb/c mouse candidiasis model assessed as reduction in CFU count in spleen at 8 mg/kg/day, ip regime measured on day 7 post infection; type: functional, organism-based; method in brief: as §1
[6] = test system: Candida albicans; assay: Antifungal activity against fluconazole-susceptible Candida albicans ATCC 90028 in immunocompetent Balb/c mouse candidiasis model assessed as reduction in CFU count in kidney at 8 mg/kg/day, ip regime measured on day 7 post infection; type: functional, organism-based; method in brief: as §1
[7] = test system: Candida albicans; assay: Antifungal activity against azole-susceptible Candida albicans isolate DSY294 in immunocompetent Balb/c mouse candidiasis model assessed as reduction in CFU count in kidney at 8 mg/kg/day, ip regime measured on day 7 post infection; type: functional, organism-based; method in brief: as §1
[8] = Drug transport in Candida albicans ATCC 60193 with damaged cell wall assessed as ABC transpoter-mediated drug accumulation in cytoplasm at 40 uM after 48 hrs by confocal microscopic analysis; type: ADME
Method in brief: (§2)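 C. albicans ATCC 60193 or Cry. neoformans treated 48 h with the fluorescent probe at 40 µM from a DMSO solution. Cells were washed twice in PBS, fixed in 4% formaldehyde for 30 min at 4 °C, washed again, spotted on glass slides, dried and mounted. Examined by confocal microscopy, with visible, fluorescent and merged images compared against untreated cells.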

[9] = Drug transport in Candida albicans ATCC 60193 assessed as ABC transpoter-mediated drug accumulation in cytoplasm at 40 uM after 48 hrs by confocal microscopic analysis; type: ADME; method in brief: as §2
[10] = Drug transport in Cryptococcus neoformans with damaged cell wall assessed as ABC transpoter-mediated drug accumulation in cytoplasm at 40 uM after 48 hrs by confocal microscopic analysis; type: ADME; method in brief: as §2
[11] = Drug transport in Cryptococcus neoformans assessed as ABC transpoter-mediated drug accumulation in cytoplasm at 40 uM after 48 hrs by confocal microscopic analysis; type: ADME; method in brief: as §2
[12] = test system: Candida albicans; assay: Antifungal activity against Candida albicans isolate DSY654 harboring CDR1/2 deletion mutant at 100 ug/ml by serial dilution assay; type: functional, organism-based
Method in brief: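 Spot dilution assay: C. albicans cells 10-fold serially diluted from 2 × 10^7 cells/mL, with 5 µL of each dilution spotted onto YEPD agar plates containing the drug.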

In the case of CN(C)c1cccc2c(S(=O)(=O)NC(=N)NCCCCCCCCN3CCCCCCCCNC(=N)NC3=O)cccc12, the MIC [1] is reported as > 125 µM, the Drug transport [2] is reported as “Active” and the Drug transport [3] is reported as “Active”.

With OC(Cn1cncn1)(Cn1cncn1)c1ccc(F)cc1F the Activity [4] was “Active”, the Activity [5] was “Active” and the Activity [6] was “Active”. The Activity [7] was “Active”.

In the case of CN(C)c1cccc2c(S(=O)(=O)NCCCCCCCCN3CCCCCCCCNC(=N)NC3=O)cccc12, the MIC [1] is reported as > 125 µM, the Drug transport [2] is reported as “Active” and the Drug transport [3] is reported as “Active”.

For C/C=C/CNC(=N)NCCCCCCCCN1CCCCCCOc2cc(OCCCNC(=S)Nc3ccc4c(c3)C(=O)OC43c4ccc(O)cc4Oc4cc(O)ccc43)ccc2CNC(=N)NC1=O, the Drug transport [8] was “Not Active”, the MIC [1] was 80 µM (≈ 78.1 µg/mL) and the Drug transport [9] was “Active”. The Drug transport [10] was “Not Active” and the Drug transport [11] was “Active”.

With OCCN1CCN(CCCN2c3ccccc3Sc3ccc(C(F)(F)F)cc32)CC1 the Activity [12] was “Active”.
